Results published in ChEMBL document CHEMBL4680311, “Synthesis, characterization, in vitro SAR study, and preliminary in vivo toxicity evaluation of naphthylmethyl substituted bis-imidazolium salts” (Bioorg Med Chem, 2021).

Tests used:
A549 [1] = test: Growth inhibition of human A549/ATCC cells incubated for 48 hrs by sulforhodamine B assay; assay type: functional; conditions: for CC50: read-out: LC50 (the source's name)
Outline: (§1)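 NCI DTP NCI-60 five-dose screen, same procedure as the one-dose assay: 24 h preincubation, then 48 h exposure. Five tenfold-spaced concentrations were used, from 100 μM to 10 nM or from 25 μM to 2.5 nM depending on compound. GI50, TGI and LC50 were read from growth-percentage curves relative to control cells.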

NCI-H460 [2] = test: Growth inhibition of human NCI-H460 cells incubated for 48 hrs by sulforhodamine B assay; assay type: functional; outline: as §1
[3] = Toxicity in C57BL/6 mouse assessed as body weight loss measured on day 6 at 20 mg/kg, ip administered on day 0, 7, 14 and 29; conditions: in vivo
NCI-H322M [4] = test: Antiproliferative activity against human NCI-H322M cells assessed as cell growth at 10 uM incubated for 48 hrs by sulforhodamine B assay relative to control; assay type: functional; conditions: read-out: Activity
Outline: (§2)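 NCI DTP NCI-60 one-dose screen on the NSCLC panel. Cells were seeded at densities set by doubling rate and incubated 24 h. They were then exposed to a single 10 μM dose for 48 h. Each value is a growth percentage relative to the initial cell population: positive means net growth, negative means net cell kill.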

[5] = Toxicity in C57BL/6 mouse assessed as body weight gain at 20 mg/kg, ip administered on day 0, 7, 14 and 29; assay type: organism-based; conditions: in vivo, 96 h, time 4 day
Outline: (§3)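 Male C57BL/6 mice, eight weeks old, acclimated 5 days, 3 per cage, 12 h light/dark, food and water ad libitum. IP injection of 100 μL of a 4 mg/mL solution in 20% 2-HPβCD sterile PBS (~20 mg/kg assuming 20 g mouse) on days 0, 7, 14, 29. Vehicle mice got 2-HPβCD on days 0, 7, 14, 21, 25, 29. Weighed and observed daily; sacrificed day 29.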

[6] = Toxicity in C57BL/6 mouse assessed as body weight loss recovery measured after second and third injection at 20 mg/kg, ip administered on day 0, 7, 14 and 29 relative to control; assay type: organism-based; conditions: in vivo, 96 h, time 4 day; outline: as §3
[7] = Toxicity in C57BL/6 mouse assessed as body weight loss at 20 mg/kg, ip administered on day 0, 7, 14 and 29 relative to control; assay type: organism-based; conditions: in vivo, 96 h, time 4 day
Outline: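 Male C57BL/6 mice, 8 weeks old, acclimated 5 days, 12 h light/dark, 3 per cage, n = 3. Mice got 100 μL of 4 mg/mL drug in 20% 2-HPβCD in sterile PBS, about 20 mg/kg assuming 20 g, IP on days 0, 7, 14 and 29 (1 h before sacrifice). Vehicle mice were dosed IP on days 0, 7, 14, 21, 25 and 29. Weight and behaviour were checked daily; sacrifice was on day 29.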

HOP-62 [8] = test: Growth inhibition of human HOP-62 cells incubated for 48 hrs by sulforhodamine B assay; assay type: functional; outline: as §1
HOP-62 [9] = test: Antiproliferative activity against human HOP-62 cells assessed as cell growth at 10 uM incubated for 48 hrs by sulforhodamine B assay relative to control; assay type: functional; conditions: read-out: Activity; outline: as §2
NCI-H226 [10] = test: Growth inhibition of human NCI-H226 cells incubated for 48 hrs by sulforhodamine B assay; assay type: functional; outline: as §1
A549 [11] = test: Cytotoxicity against human A549 cells assessed as cell growth inhibition measured after 72 hrs by MTT assay; assay type: functional, cell-based; conditions: A549, 72 h
Outline: (§4)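 Cells kept in RPMI 1640 with 10% FBS at 37 °C, 5% CO₂, passaged every 2–3 days; grown to confluence, seeded at 5,000–7,000 cells/well depending on line, incubated 24 h. Compounds dissolved in 1% DMSO, diluted in medium to 1, 4, 16, 32 μM (6 replicates each), 72 h exposure. MTT 3–4 h, medium aspirated, DMSO added, 15 min, OD 540 nm; IC50 relative to untreated cells.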

EKVX [12] = test: Growth inhibition of human EKVX cells incubated for 48 hrs by sulforhodamine B assay; assay type: functional; outline: as §1
NCI-H23 [13] = test: Growth inhibition of human NCI-H23 cells incubated for 48 hrs by sulforhodamine B assay; assay type: functional; outline: as §1
NCI-H460 [14] = test: Antiproliferative activity against human NCI-H460 cells assessed as cell growth at 10 uM incubated for 48 hrs by sulforhodamine B assay relative to control; assay type: functional; conditions: read-out: Activity; outline: as §2
EKVX [15] = test: Antiproliferative activity against human EKVX cells assessed as cell growth at 10 uM incubated for 48 hrs by sulforhodamine B assay relative to control; assay type: functional; conditions: read-out: Activity; outline: as §2
NCI-H322M [16] = test: Growth inhibition of human NCI-H322M cells incubated for 48 hrs by sulforhodamine B assay; assay type: functional; outline: as §1
NCI-H1975 = test: Cytotoxicity against human NCI-H1975 cells assessed as cell growth inhibition measured after 72 hrs by MTT assay; assay type: functional, cell-based; conditions: NCI-H1975, 72 h; outline: as §4
NCI-H226 [17] = test: Antiproliferative activity against human NCI-H226 cells assessed as cell growth at 10 uM incubated for 48 hrs by sulforhodamine B assay relative to control; assay type: functional; conditions: read-out: Activity; outline: as §2
NCI-H522 [18] = test: Growth inhibition of human NCI-H522 cells incubated for 48 hrs by sulforhodamine B assay; assay type: functional; conditions: for CC50: read-out: LC50 (the source's name); outline: as §1
HOP-92 [19] = test: Antiproliferative activity against human HOP-92 cells assessed as cell growth at 10 uM incubated for 48 hrs by sulforhodamine B assay relative to control; assay type: functional; conditions: read-out: Activity; outline: as §2
A549 [20] = test: Antiproliferative activity against human A549/ATCC cells assessed as cell growth at 10 uM incubated for 48 hrs by sulforhodamine B assay relative to control; assay type: functional; conditions: read-out: Activity; outline: as §2
NCI-H460 [21] = test: Cytotoxicity against human NCI-H460 cells assessed as cell growth inhibition measured after 72 hrs by MTT assay; assay type: functional, cell-based; conditions: NCI-H460, 72 h; outline: as §4
NCI-H23 [22] = test: Antiproliferative activity against human NCI-H23 cells assessed as cell growth at 10 uM incubated for 48 hrs by sulforhodamine B assay relative to control; assay type: functional; conditions: read-out: Activity; outline: as §2
HCC827 = test: Cytotoxicity against human HCC827 cells assessed as cell growth inhibition measured after 72 hrs by MTT assay; assay type: functional, cell-based; conditions: HCC827, 72 h; outline: as §4
HOP-92 [23] = test: Growth inhibition of human HOP-92 cells incubated for 48 hrs by sulforhodamine B assay; assay type: functional; outline: as §1
NCI-H522 [24] = test: Antiproliferative activity against human NCI-H522 cells assessed as cell growth at 10 uM incubated for 48 hrs by sulforhodamine B assay relative to control; assay type: functional; conditions: read-out: Activity; outline: as §2

Compound	CC50 (A549 [1])	GI50 (NCI-H460 [2])	LC50 (concentration giving 50% net cell kill) (NCI-H460 [2])	TGI (NCI-H460 [2])	growth at 10 µM (NCI-H322M [4])	GI50 (HOP-62 [8])	LC50 (concentration giving 50% net cell kill) (HOP-62 [8])	growth at 10 µM (HOP-62 [9])	GI50 (NCI-H226 [10])	LC50 (NCI-H226 [10])	IC50 (A549 [11])	growth at 10 µM (NCI-H460 [14])	growth at 10 µM (EKVX [15])	IC50 (NCI-H1975)	growth at 10 µM (NCI-H226 [17])	growth at 10 µM (HOP-92 [19])	growth at 10 µM (A549 [20])	IC50 (NCI-H460 [21])	growth at 10 µM (NCI-H23 [22])	IC50 (HCC827)	other results
[Br-].[Br-].c1ccc2cc(Cn3cc[n+](CCCCCCCCCCn4cc[n+](Cc5ccc6ccccc6c5)c4)c3)ccc2c1	50.3 µM	376 nM	45.9 µM	10.1 µM	34.5%	1090 nM	44.5 µM	-4.86%	918 nM	> 100 µM	< 1 µM	11%	13.7%	2 µM	39.5%	-23.6%	18.6%	< 1 µM	5.67%	7 µM	body weight loss at 96 h [3]: 10%; Activity [5]: Toxic; Activity [6]: Toxic; Activity [7]: 4%; TGI (NCI-H226 [10]): 13.6 µM; GI50 (EKVX [12]): 442 nM; LC50 (EKVX [12]): 58.4 µM; GI50 (NCI-H23 [13]): 445 nM; LC50 (NCI-H23 [13]): 39.9 µM; GI50 (NCI-H322M [16]): 3550 nM; LC50 (concentration giving 50% net cell kill) (NCI-H322M [16]): 48.1 µM; TGI (NCI-H322M [16]): 18.4 µM; GI50 (NCI-H522 [18]): 436 nM; CC50 (NCI-H522 [18]): 5.95 µM; GI50 (HOP-92 [23]): 396 nM; LC50 (concentration giving 50% net cell kill) (HOP-92 [23]): 15.2 µM
c1ccc2cc(Cn3cc[n+](CCCCCCCCCCCCn4cc[n+](Cc5ccc6ccccc6c5)c4)c3)ccc2c1	14.2 µM	814 nM	14.6 µM	2.96 µM	-18.4%	815 nM	12.2 µM	-58%	984 nM	> 25 µM	< 1 µM	–	-62.6%	< 1 µM	-42.1%	-68.2%	-74.2%	< 1 µM	-80.3%	4 µM	GI50 (A549 [1]): 744 nM; TGI (NCI-H226 [10]): 5.52 µM; GI50 (EKVX [12]): 893 nM; LC50 (EKVX [12]): 20.8 µM; GI50 (NCI-H23 [13]): 722 nM; LC50 (NCI-H23 [13]): 11.2 µM; GI50 (NCI-H322M [16]): 859 nM; LC50 (concentration giving 50% net cell kill) (NCI-H322M [16]): 10.4 µM; TGI (NCI-H322M [16]): 3.9 µM; GI50 (NCI-H522 [18]): 470 nM; CC50 (NCI-H522 [18]): 9.89 µM; GI50 (HOP-92 [23]): 500 nM; LC50 (concentration giving 50% net cell kill) (HOP-92 [23]): 7.29 µM
c1ccc2cc(Cn3cc[n+](CCn4cc[n+](Cc5ccc6ccccc6c5)c4)c3)ccc2c1	–	–	–	–	86.4%	–	–	86%	–	–	> 30 µM	–	91.4%	> 30 µM	82.7%	79.2%	64.1%	14 µM	88.9%	> 30 µM	–
c1ccc2cc(Cn3cc[n+](CCCCCn4cc[n+](Cc5ccc6ccccc6c5)c4)c3)ccc2c1	–	–	–	–	86.2%	–	–	57%	–	–	4 µM	30.5%	47.1%	12 µM	72.6%	66%	41.7%	2 µM	45.3%	> 30 µM	growth at 10 µM (NCI-H522 [24]): 35.7%
c1ccc2cc(Cn3cc[n+](CCCCn4cc[n+](Cc5ccc6ccccc6c5)c4)c3)ccc2c1	–	–	–	–	90%	–	–	54.8%	–	–	4 µM	38.2%	58.1%	11 µM	82%	68.4%	49.3%	4 µM	44%	13 µM	growth at 10 µM (NCI-H522 [24]): 43.4%
